Experimental data: ChEMBL document CHEMBL5674880 (PLoS One, 2018)

Key:
[1] = test system: CWR22R; assay: Antiproliferative activity against human 22Rv1 cells after 10 days; type: functional, cell-based; details: 22Rv1, 240 h
How it was run: (§1)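 Tested as part of a 240-line cancer cell panel (Eurofins Oncopanel); all lines were mycoplasma-negative and STR-verified. Cells were exposed to a compound concentration series in 2D culture for 10 days. The highest concentration was 10 μM or 25 μM, depending on the inhibitor. Antiproliferative IC50 was derived from the mean of three biological replicates.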

[2] = test system: 786-0; assay: Antiproliferative activity against human 786-0 cells after 10 days; type: functional, cell-based; details: 786-0, 240 h; how it was run: as §1
[3] = test system: A101D; assay: Antiproliferative activity against human A101D cells after 10 days; type: functional, cell-based; details: 240 h; how it was run: as §1
[4] = test system: A673; assay: Antiproliferative activity against human A673 cells after 10 days; type: functional, cell-based; details: A673, 240 h; how it was run: as §1
[5] = Antiproliferative activity against human BM-1604 cells after 10 days; type: functional, cell-based; details: BM-1604, 240 h; how it was run: as §1
[6] = test system: BT-474; assay: Antiproliferative activity against human BT-474 cells after 10 days; type: functional, cell-based; details: BT-474, 240 h; how it was run: as §1
[7] = test system: CAKI-2; assay: Antiproliferative activity against human CAKI-2 cells after 10 days; type: functional, cell-based; details: CAKI-2, 240 h; how it was run: as §1
[8] = test system: Calu-6; assay: Antiproliferative activity against human Calu-6 cells after 10 days; type: functional, cell-based; details: Calu-6, 240 h
How it was run: (§2)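 10-day 2D proliferation screen of a broad cancer cell panel (about 240 lines, Eurofins Oncopanel). All lines were mycoplasma negative and STR verified. Compounds were dosed up to a top concentration of 10 μM or 25 μM, depending on the inhibitor. Anti-proliferative IC50 values are the average of three biological replicates.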

[9] = test system: CAMA-1; assay: Antiproliferative activity against human CAMA-1 cells after 10 days; type: functional, cell-based; details: CAMA-1, 240 h; how it was run: as §1
[10] = test system: CGTH-W-1; assay: Antiproliferative activity against human CGTH-W-1 cells after 10 days; type: functional, cell-based; details: CGTH-W-1, 240 h; how it was run: as §1
[11] = test system: COR-L105; assay: Antiproliferative activity against human COR-L105 cells after 10 days; type: functional, cell-based; details: COR-L105, 240 h; how it was run: as §2
[12] = test system: DK-MG; assay: Antiproliferative activity against human DK-MG cells after 10 days; type: functional, cell-based; details: 240 h; how it was run: as §2
[13] = test system: DoTc2-4510; assay: Antiproliferative activity against human DoTc2-4510 cells after 10 days; type: functional, cell-based; details: DoTc2-4510, 240 h; how it was run: as §2
[14] = test system: G-401; assay: Antiproliferative activity against human G-401 cells after 10 days; type: functional, cell-based; details: G-401, 240 h; how it was run: as §2
[15] = test system: Hs 695T; assay: Antiproliferative activity against human Hs 695T cells after 10 days; type: functional, cell-based; details: 240 h; how it was run: as §2
[16] = test system: HT; assay: Antiproliferative activity against human HT cells after 10 days; type: functional, cell-based; details: 240 h; how it was run: as §2
[17] = test system: HT1197; assay: Antiproliferative activity against human HT1197 cells after 10 days; type: functional, cell-based; details: HT1197, 240 h
How it was run: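 Cell lines run in the Eurofins Oncopanel broad cancer panel, all mycoplasma-negative and STR-verified. Cells were exposed to a compound concentration series in a 10-day proliferation assay, and an anti-proliferative IC50 was derived. Values are the mean of three biological replicates.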

[18] = test system: HT-1376; assay: Antiproliferative activity against human HT-1376 cells after 10 days; type: functional, cell-based; details: HT-1376, 240 h; how it was run: as §2
[19] = test system: HT-3; assay: Antiproliferative activity against human HT-3 cells after 10 days; type: functional, cell-based; details: HT-3, 240 h; how it was run: as §2
[20] = test system: HuCCT-1; assay: Antiproliferative activity against human HuCCT-1 cells after 10 days; type: functional, cell-based; details: HuCCT-1, 240 h; how it was run: as §2
[21] = test system: J-RT3-T3-5; assay: Antiproliferative activity against human J-RT3-T3-5 cells after 10 days; type: functional, cell-based; details: J-RT3-T3-5, 240 h
How it was run: (§3)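 Broad cancer cell line panel (Eurofins Oncopanel, about 240 lines; mycoplasma negative, STR verified) grown in 2D culture and exposed to compound in a 10-day proliferation assay. The top concentration was 10 μM for the SMYD2 inhibitor series and 25 μM for the SMYD3 inhibitor. The proliferative IC50 is taken from concentration-response data, each value the mean of three biological replicates.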

[22] = test system: KLE; assay: Antiproliferative activity against human KLE cells after 10 days; type: functional, cell-based; details: 240 h; how it was run: as §3
[23] = test system: LNCaP; assay: Antiproliferative activity against human LNCaP cells after 10 days; type: functional, cell-based; details: 240 h; how it was run: as §3
[24] = test system: LS174T; assay: Antiproliferative activity against human LS174T cells after 10 days; type: functional, cell-based; details: 240 h; how it was run: as §3
[25] = test system: Malme-3M; assay: Antiproliferative activity against human Malme-3M cells after 10 days; type: functional, cell-based; details: 240 h; how it was run: as §3
[26] = test system: MeWo; assay: Antiproliferative activity against human MeWo cells after 10 days; type: functional, cell-based; details: 240 h; how it was run: as §3
[27] = test system: MOLT-3; assay: Antiproliferative activity against human MOLT-3 cells after 10 days; type: functional, cell-based; details: MOLT-3, 240 h; how it was run: as §3
[28] = test system: NCI-H295R; assay: Antiproliferative activity against human NCI-H295R cells after 10 days; type: functional, cell-based; details: 240 h; how it was run: as §3
[29] = test system: PC-3; assay: Antiproliferative activity against human PC-3 cells after 10 days; type: functional, cell-based; details: PC-3, 240 h; how it was run: as §3
[30] = test system: RKO; assay: Antiproliferative activity against human RKO cells after 10 days; type: functional, cell-based; details: 240 h; how it was run: as §3
[31] = test system: RPMI-8226; assay: Antiproliferative activity against human RPMI-8226 cells after 10 days; type: functional, cell-based; details: RPMI-8226, 240 h
[32] = test system: SCC-25; assay: Antiproliferative activity against human SCC-25 cells after 10 days; type: functional, cell-based; details: SCC-25, 240 h
[33] = test system: SCC-4; assay: Antiproliferative activity against human SCC-4 cells after 10 days; type: functional, cell-based; details: SCC-4, 240 h
[34] = test system: SCC-9; assay: Antiproliferative activity against human SCC-9 cells after 10 days; type: functional, cell-based; details: SCC-9, 240 h
[35] = test system: SK-LMS-1; assay: Antiproliferative activity against human SK-LMS-1 cells after 10 days; type: functional, cell-based; details: SK-LMS-1, 240 h
[36] = test system: SK-MEL-1; assay: Antiproliferative activity against human SK-MEL-1 cells after 10 days; type: functional, cell-based; details: SK-MEL-1, 240 h
[37] = test system: SK-UT-1; assay: Antiproliferative activity against human SK-UT-1 cells after 10 days; type: functional, cell-based; details: SK-UT-1, 240 h
[38] = test system: SNB-19; assay: Antiproliferative activity against human SNB-19 cells after 10 days; type: functional, cell-based; details: SNB-19, 240 h
[39] = test system: SW13; assay: Antiproliferative activity against human SW13 cells after 10 days; type: functional, cell-based; details: SW13, 240 h
[40] = test system: SW1783; assay: Antiproliferative activity against human SW1783 cells after 10 days; type: functional, cell-based; details: SW1783, 240 h
[41] = test system: SW-403; assay: Antiproliferative activity against human SW403 cells after 10 days; type: functional, cell-based; details: SW-403, 240 h
[42] = test system: SW837; assay: Antiproliferative activity against human SW837 cells after 10 days; type: functional, cell-based; details: SW837, 240 h
[43] = test system: SW900; assay: Antiproliferative activity against human SW900 cells after 10 days; type: functional, cell-based; details: SW900, 240 h
[44] = test system: T-24; assay: Antiproliferative activity against human T24 cells after 10 days; type: functional, cell-based; details: T-24, 240 h
[45] = test system: TCC-SUP; assay: Antiproliferative activity against human TCC-SUP cells after 10 days; type: functional, cell-based; details: 240 h
[46] = test system: U138-MG; assay: Antiproliferative activity against human U138-MG cells after 10 days; type: functional, cell-based; details: 240 h
[47] = test system: U2OS; assay: Antiproliferative activity against human U2OS cells after 10 days; type: functional, cell-based; details: 240 h
[48] = test system: U-87 MG; assay: Antiproliferative activity against human U-87MG cells after 10 days; type: functional, cell-based, U-87MG ATCC; details: 240 h
[49] = test system: Y79; assay: Antiproliferative activity against human Y79 cells after 10 days; type: functional, cell-based; details: Y79, 240 h
[50] = test system: YAPC; assay: Antiproliferative activity against human YAPC cells after 10 days; type: functional, cell-based; details: 240 h

## Cc1cn(CCN2CCN(c3ccccc3-c3cc(C#N)cc(C(=O)NCCCN4CCCC4)c3)CC2)c2ccccc12
[1]
  IC50: 1.06 µM
[2]
  IC50: 2.1 µM
[3]
  IC50: 1.23 µM
[4]
  IC50: 2.03 µM
[5]
  IC50: 4.82 µM
[6]
  IC50: 2.94 µM
[7]
  IC50: 1.22 µM
[8]
  IC50: 3.68 µM
[9]
  IC50: 2.93 µM
[10]
  IC50: 2.87 µM
[11]
  IC50: 1.11 µM
[12]
  IC50: 6.42 µM
[13]
  IC50: 1.07 µM
[14]
  IC50: 0.905 µM
[15]
  IC50: 6.65 µM
[16]
  IC50: 1.93 µM
[17]
  IC50: 1.56 µM
[18]
  IC50: 2.35 µM
[19]
  IC50: 3.27 µM
[20]
  IC50: 1.24 µM
[21]
  IC50: 1.18 µM
[22]
  IC50: 3.21 µM
[23]
  IC50: 3.44 µM
[24]
  IC50: 1.47 µM
[25]
  IC50: 2.4 µM
[26]
  IC50: 1.98 µM
[27]
  IC50: 1.36 µM
[28]
  IC50: 4.84 µM
[29]
  IC50: 2.77 µM
[30]
  IC50: 1.04 µM
[31]
  IC50: 1.56 µM
[32]
  IC50: 2.52 µM
[33]
  IC50: 3.59 µM
[34]
  IC50: 1.18 µM
[35]
  IC50: 2.41 µM
[36]
  IC50: 1.9 µM
[37]
  IC50: 1.41 µM
[38]
  IC50: 2.52 µM
[39]
  IC50: 2.68 µM
[40]
  IC50: 2.96 µM
[41]
  IC50: 3.12 µM
[42]
  IC50: 3.69 µM
[43]
  IC50: 3.22 µM
[44]
  IC50: 2.94 µM
[45]
  IC50: 2.26 µM
[46]
  IC50: 4.54 µM
[47]
  IC50: 1.68 µM
[48]
  IC50: 2.85 µM
[49]
  IC50: 3.53 µM
[50]
  IC50: 2.87 µM

## O=C(NC1CN(Cc2cnn(Cc3ccccc3)c2)C1)c1cn(C2CC2)nn1
[1]
  IC50: > 10 µM
[2]
  IC50: > 10 µM
[3]
  IC50: > 10 µM
[4]
  IC50: > 10 µM
[5]
  IC50: > 10 µM
[6]
  IC50: > 10 µM
[7]
  IC50: > 10 µM
[8]
  IC50: > 10 µM
[9]
  IC50: > 10 µM
[10]
  IC50: > 10 µM
[11]
  IC50: > 10 µM
[12]
  IC50: > 10 µM
[13]
  IC50: > 10 µM
[14]
  IC50: > 10 µM
[15]
  IC50: > 10 µM
[16]
  IC50: > 10 µM
[17]
  IC50: > 10 µM
[18]
  IC50: > 10 µM
[19]
  IC50: > 10 µM
[20]
  IC50: > 10 µM
[21]
  IC50: 0.003 µM
[22]
  IC50: > 10 µM
[23]
  IC50: > 10 µM
[24]
  IC50: > 10 µM
[25]
  IC50: > 10 µM
[26]
  IC50: > 10 µM
[27]
  IC50: > 10 µM
[28]
  IC50: > 10 µM
[29]
  IC50: > 10 µM
[30]
  IC50: > 10 µM
[31]
  IC50: > 10 µM
[32]
  IC50: > 10 µM
[33]
  IC50: > 10 µM
[34]
  IC50: > 10 µM
[35]
  IC50: > 10 µM
[36]
  IC50: > 10 µM
[37]
  IC50: > 10 µM
[38]
  IC50: > 10 µM
[39]
  IC50: > 10 µM
[40]
  IC50: > 10 µM
[41]
  IC50: > 10 µM
[42]
  IC50: > 10 µM
[43]
  IC50: > 10 µM
[44]
  IC50: > 10 µM
[45]
  IC50: > 10 µM
[46]
  IC50: > 10 µM
[47]
  IC50: > 10 µM
[48]
  IC50: > 10 µM
[49]
  IC50: > 10 µM
[50]
  IC50: > 10 µM
